Active and inactive are the calls of the source. No cut-off for these calls is given here.
Assays:
Adenosine receptor A3 [1] = target: T1, Adenosine receptor A3 (Rattus norvegicus, UniProt P28647); experiment: Displacement of [125I]I-AB-MECA from rat adenosine A3 receptor expressed in CHO cells; type: cell-based
T1 sequence (P28647 whole entry): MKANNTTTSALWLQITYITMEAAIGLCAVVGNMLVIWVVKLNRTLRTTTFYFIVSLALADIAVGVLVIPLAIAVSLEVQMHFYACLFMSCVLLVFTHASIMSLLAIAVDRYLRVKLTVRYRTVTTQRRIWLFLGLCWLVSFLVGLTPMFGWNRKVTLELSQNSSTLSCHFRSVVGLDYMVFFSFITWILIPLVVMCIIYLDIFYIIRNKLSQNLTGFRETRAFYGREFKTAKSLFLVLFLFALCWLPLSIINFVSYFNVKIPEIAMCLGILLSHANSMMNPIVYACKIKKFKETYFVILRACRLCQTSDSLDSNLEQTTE

[2] = target: T2, Adenosine receptor A3 (Homo sapiens) (UniProt P0DMS8); experiment: Antagonist activity at human adenosine A3 receptor expressed in CHO cells assessed as inhibition of forskolin-stimulated cAMP production at 10 uM relative to (2S,3S,4R,5R)-5-(6-(3-iodobenzylamino)-9H-purin-9-yl)-3,4-dihydroxy-N-methyl-tetrahydrothiophene-2-carboxamide; type: functional, cell-based; set-up: scale not given: the % may be the effect or the level left
T2 sequence (whole entry): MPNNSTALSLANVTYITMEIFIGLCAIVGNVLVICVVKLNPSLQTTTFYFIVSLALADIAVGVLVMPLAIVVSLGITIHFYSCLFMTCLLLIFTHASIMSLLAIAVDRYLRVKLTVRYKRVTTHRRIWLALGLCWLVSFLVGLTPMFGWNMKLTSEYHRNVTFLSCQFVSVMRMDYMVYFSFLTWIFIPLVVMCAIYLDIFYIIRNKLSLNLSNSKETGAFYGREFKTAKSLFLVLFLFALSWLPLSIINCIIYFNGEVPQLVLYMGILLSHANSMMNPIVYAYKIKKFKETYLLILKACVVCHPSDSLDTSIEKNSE
Summary of the method: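 CHO cells stably expressing human A3 AR; forskolin-stimulated cAMP production measured with test compound at 10 μM; response given as mean percentage of a full A3 agonist's effect, n = 1–3.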

[3] = target: T2, Adenosine receptor A3 (Homo sapiens); experiment: Displacement of [125I]I-AB-MECA from human adenosine A3 receptor expressed in CHO cells at 10 uM; type: cell-based
Summary of the method: (§1)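 Membranes (20 μg protein) from CHO cells stably expressing human or rat A3 AR were incubated with 0.5 nM [125I]I-AB-MECA and increasing ligand concentrations in 50 mM Tris-HCl pH 7.4 with 10 mM MgCl2 for 60 min at 25 °C. Nonspecific binding was set with 10 μM NECA. Filtration through GF/B, washed ×3 with ice-cold buffer, γ-counting.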

[4] = target: T3, Adenosine receptor A1 (Homo sapiens) (UniProt P30542); experiment: Displacement of [3H]CCPA from human adenosine A1 receptor expressed in CHO cells at 10 uM; type: cell-based
T3 sequence (whole entry): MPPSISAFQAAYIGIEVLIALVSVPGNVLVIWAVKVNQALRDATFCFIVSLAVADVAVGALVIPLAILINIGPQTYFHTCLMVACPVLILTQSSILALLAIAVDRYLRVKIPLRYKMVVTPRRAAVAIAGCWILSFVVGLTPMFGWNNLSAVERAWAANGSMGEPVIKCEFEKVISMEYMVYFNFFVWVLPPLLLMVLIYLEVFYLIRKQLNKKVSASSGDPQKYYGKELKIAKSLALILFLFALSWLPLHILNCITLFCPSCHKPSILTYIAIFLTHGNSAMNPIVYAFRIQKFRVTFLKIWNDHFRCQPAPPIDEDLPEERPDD
Summary of the method: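 Human A1 AR CHO membranes (40 μg/tube) were incubated with 1 nM [3H]CCPA in 50 mM Tris-HCl pH 7.4 with 10 mM MgCl2 for 60 min at 25 °C; 10 μM NECA defined nonspecific binding; GF/B filtration.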

[5] = target: Adenosine receptor A2a (Homo sapiens) (UniProt P29274); experiment: Displacement of [3H]CGS-21680 from human adenosine A2A receptor expressed in HEK293 cells at 10 uM; type: cell-based
Summary of the method: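 Human A2A AR HEK-293 membranes (20 μg/tube) with [3H]CGS21680 in 50 mM Tris-HCl pH 7.4 with 10 mM MgCl2, 60 min at 25 °C; nonspecific binding with 10 μM NECA; GF/B filtration.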

[6] = target: T4, Adenosine receptor A2b (Homo sapiens) (UniProt P29275); experiment: Agonist activity at human adenosine A2B receptor by cAMP assay; type: functional
T4 sequence (whole entry): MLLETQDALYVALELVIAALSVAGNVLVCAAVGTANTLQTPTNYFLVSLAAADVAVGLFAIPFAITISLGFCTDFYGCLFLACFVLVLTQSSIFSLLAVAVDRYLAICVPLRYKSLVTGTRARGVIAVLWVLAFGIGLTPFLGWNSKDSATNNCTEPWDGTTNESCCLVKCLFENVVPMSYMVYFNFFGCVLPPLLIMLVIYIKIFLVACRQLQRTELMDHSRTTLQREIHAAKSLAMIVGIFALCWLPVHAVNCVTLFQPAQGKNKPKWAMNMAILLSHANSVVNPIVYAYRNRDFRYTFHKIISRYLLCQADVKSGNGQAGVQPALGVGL

[7] = target: T4, Adenosine receptor A2b (Homo sapiens); experiment: Antagonist activity at human adenosine A2B receptor by cAMP assay; type: functional
Adenosine receptor A1 = target: T5, Adenosine receptor A1 (Homo sapiens, UniProt P30542); experiment: Displacement of [3H]CCPA from human adenosine A1 receptor expressed in CHO cells; type: cell-based
T5 sequence (P30542 whole entry): T3 sequence (whole entry)

Adenosine receptor A3 [8] = target: T6, Adenosine receptor A3 (Homo sapiens, UniProt P0DMS8); experiment: Displacement of [125I]I-AB-MECA from human adenosine A3 receptor expressed in CHO cells; type: cell-based
T6 sequence (P0DMS8 whole entry): T2 sequence (whole entry)

[9] = target: T7, Adenosine receptor A3 (Rattus norvegicus) (UniProt P28647); experiment: Displacement of [125I]I-AB-MECA from rat adenosine A3 receptor expressed in CHO cells at 10 uM; type: cell-based; summary of the method: as §1
T7 sequence (whole entry): T1 sequence (P28647 whole entry)

Sequence of Adenosine receptor A2a (Homo sapiens) (P29274 whole entry): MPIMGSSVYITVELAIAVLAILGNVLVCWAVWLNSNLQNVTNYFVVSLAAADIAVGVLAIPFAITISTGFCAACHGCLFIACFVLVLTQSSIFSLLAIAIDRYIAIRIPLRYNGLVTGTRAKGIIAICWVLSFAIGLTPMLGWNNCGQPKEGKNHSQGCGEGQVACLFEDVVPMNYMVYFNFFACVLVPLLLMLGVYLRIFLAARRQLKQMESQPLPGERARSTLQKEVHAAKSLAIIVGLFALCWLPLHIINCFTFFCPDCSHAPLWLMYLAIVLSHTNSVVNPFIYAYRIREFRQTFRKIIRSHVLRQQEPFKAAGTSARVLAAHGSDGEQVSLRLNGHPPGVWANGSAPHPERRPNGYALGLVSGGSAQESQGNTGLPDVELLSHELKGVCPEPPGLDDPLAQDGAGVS

Compound	Ki (Adenosine receptor A3 [1]) [nM]	Activity [2]	also measured
O[C@@H]1[C@H](O)CS[C@H]1n1cnc2c(NCc3cccc(F)c3)ncnc21	98	< 10%	–
O[C@@H]1[C@H](O)CS[C@H]1n1cnc2c(NCc3cccc(Br)c3)ncnc21	6.3	< 10%	–
O[C@@H]1[C@H](O)CS[C@H]1n1cnc2c(NCc3cccc(Cl)c3)nc(Cl)nc21	–	< 10%	–
O[C@@H]1[C@H](O)CS[C@H]1n1cnc2c(NCc3cccc(I)c3)ncnc21	–	< 10%	–
O[C@@H]1[C@H](O)CS[C@H]1n1cnc2c(NCc3cccc(Cl)c3)ncnc21	17	< 10%	–
CNc1nc(Cl)nc2c1ncn2[C@@H]1SC[C@@H](O)[C@H]1O	–	< 10%	–
CNc1ncnc2c1ncn2[C@@H]1SC[C@@H](O)[C@H]1O	–	< 10%	Ki (Adenosine receptor A1): 1070 nM; Ki (Adenosine receptor A3 [8]): 4.8 nM; inhibition [9]: 28%; inhibition [5]: 22%
CNC(=O)[C@H]1S[C@@H](n2cnc3c(NCc4cccc(I)c4)ncnc32)[C@H](O)[C@@H]1O	1.86	Active	Ki (Adenosine receptor A1): 17.3 nM; Ki (Adenosine receptor A3 [8]): 0.25 nM

More lines, main results first:

Ki (Adenosine receptor A3 [1]) [nM]	Activity [2]	Compound	also measured
–	< 10%	O[C@@H]1[C@H](O)CS[C@H]1n1cnc2c(NCc3cccc(Br)c3)nc(Cl)nc21	–
–	< 10%	O[C@H]1[C@@H](O)CS[C@@H]1n1cnc2c(NCc3cccc(I)c3)nc(Cl)nc21	inhibition [3]: 18.4%; inhibition [4]: -8%; inhibition [5]: -0.95%
–	< 10%	O[C@@H]1[C@H](O)CS[C@H]1n1cnc2c(NCc3cccc(I)c3)nc(Cl)nc21	Activity [6]: inactive; Activity [7]: inactive
–	< 10%	O[C@H]1[C@@H](O)CS[C@@H]1n1cnc2c(NCc3cccc(Br)c3)nc(Cl)nc21	inhibition [3]: 12.6%; inhibition [4]: 6.1%; inhibition [5]: 45.7%
–	< 10%	O[C@@H]1[C@H](O)CS[C@H]1n1cnc2c(NCc3cccc(F)c3)nc(Cl)nc21	–
